From PubChem BioAssay
Hsp70 activator: Hsp70 transcriptional activation, primary screen | HeLa Hsp70 promoter luciferase reporter, luminescence; scaled: vehicle 0, proteasome-inhibitor control 100% | activation, % at 10 µM | hit rate 0.04% among 200,000;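 active means activation above the mean across all tested compounds plus 3 SD, cutoff set per campaign, cut at about 5.5% in these data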;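 further: 100% = MG132 at 30 µM as the positive control and 0% = DMSO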
Autophagy HCS: autophagy modulation, high-content screen; MEF GFP-LC3 puncta imaging; test concentration mostly 10 µM; calls only at 10 µM (by protocol); hit rate 0.98% among 190,000;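 active means percentage of spot-positive cells more than 3 SD above its plate mean, without a fluorescence outlier flag or 80% toxicity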;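 further: spot-positive cell cutoff set from DMSO-treated cells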
Dynein cargo inh: blocks dynein driven cargo transport along microtubules | 3617.4 mouse cells, GR-EGFP nuclear translocation imaging; test concentration mostly 20 µM; stimulated with dexamethasone, 1 µM; stronger effect = lower value | z-score, hits read low | hit rate 0.47% among 220,000 | AID 1381;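 active means plate z-score of nuclear minus cytoplasmic receptor signal below a set negative limit, without overly bright fluorescence or cell loss, cut at about -3.5 in these data, passing the limit was not always enough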;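 further: z-score of nuclear minus cytoplasmic ring GR-EGFP intensity difference per well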
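Also added – dexamethasone, 1.0 µM final · Buffer or medium – tet-free, stripped-serum medium · Schedule – induction 48 h, compound 1 h, agonist 30 min · Detection – formaldehyde fixation, Hoechst nuclear stain, 10x automated fluorescence imaging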
bCat nuc transl: alters nuclear translocation of beta-catenin in HeLa cells | immunofluorescence imaging | nuclear translocation activity, % at 5 µM | hit rate 0.3% among 190,000;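 active means nuclear translocation activity above 50% at 5 µM, with a well cell count of 50 or more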;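 further: per-cell ratio of nuclear to cytoplasmic median beta-catenin stain intensity; plate controls were DMSO negative control for no effect and GSK-3 inhibitor IX positive control for full effect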
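Test system: human HeLa cell line; Doses: 5 µM primary, 0.02–20 µM confirmation; Incubation: 24 h compound exposure, 37°C; Detection: beta-catenin immunofluorescence imaging with DAPI; Read-out: beta-catenin nuclear/cytoplasmic ratio, % activation.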
MT stabilizer: microtubule stabilizers in HeLa cells; hit rate 0.83% among 200,000; HeLa tubulin immunostaining HCS, 24 h; share of cells brighter than vehicle mean+2SD; % tubulin-high responders, % at 10 µM;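 active means plate Z-score above 3 for both tubulin-high and condensed-nucleus cell shares, with cell loss under 80%, at 10 µM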;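 further: anti alpha tubulin signal scored within the nucleus-defined area of each cell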
* = called active by the depositor; i = inactive; ? = inconclusive; . = no result shown; + = active, no number. Sampled rows, rich in hits. Any-hit rate of the full collection: about 2.1%.

SMILES	Hsp70 activator	Autophagy HCS	Dynein cargo inh	bCat nuc transl	MT stabilizer
CCn1c(SCC(=O)N/N=C/c2c[nH]c3ccccc23)nnc1-c1ccc(Cl)cc1	-0.2	i	0.259	34.6	12.1*
CCc1ccc2[nH]c(=O)c(CN(Cc3ccc(OC)cc3)Cc3nnnn3CCOC)cc2c1	-0.3	+	-0.53	0.8	3.4
CCC1CN(C(=O)Nc2ccc(C)cc2)c2cc(C)ccc2O1 (stereo not drawn)	-0.3	+	-0.885	0.1	1.6
COC(=O)C1(Cc2ccc(O)c(CC3OC3(C)C)c2)OC(=O)C(O)=C1c1ccc(O)cc1 (stereo not drawn)	.	.	-0.408	0.7	.
CCOC(=O)C(=Cc1ccc(Br)cc1)C(=O)OCC	.	.	-2.4	0.3	.
Cc1ccccc1-n1nnnc1-c1ccccc1	0.2	i	0.366	-2.6	6.0
Cc1onc(-c2ccccc2)c1C(=O)NNC(=S)NC(=O)c1ccc2c(c1)OCO2	.	.	0.206	-0.8	.
COc1ccc(O[C@H]2C=C[C@@H](c3ccccc3)O[C@@H]2CO/N=C(\C)CCN2CCCCc3nc(C)c(C)cc32)cc1	-0.2	+	-0.589	0.2	2.5
CCCSc1ccc2nc(NC(=O)OC)[nH]c2c1	0.6	i	0.279	.	20.0*
Cc1ccc(N2CCN(CC(O)COc3cccc(C)c3)CC2)cc1 (stereo not drawn)	.	.	-0.122	-0.8	.
CCOc1ccccc1N1CCN(C(=O)c2ccccc2)CC1	-0.5	i	0.914	.	2.4
COc1ccc(-n2cc(C(=O)Nc3cc([N+](=O)[O-])ccc3OC)c3ccccc3c2=O)cc1	-0.1	i	0.526	-2.4	2.2
COc1ccc(CN2C3CCCC2CC(NC(=O)/C=C/c2ccccc2)C3)cc1 (stereo not drawn)	-0.1	+	-0.623	1.2	2.2
O=C1C(Nc2ccc(O)cc2)=C/C(=N/S(=O)(=O)c2cccs2)c2ccccc21	-0.4	+	-0.572	0.4	4.7
CCOc1ccc(/C(C)=N/N2C(=O)C(CC(=O)Nc3ccc(OC)cc3[N+](=O)[O-])SC2=Nc2cccc(C)c2C)cc1 (stereo not drawn)	-0.4	i	-0.743	3.4	2.9
CCOC(=O)c1c(C)[nH]c(C(=O)OCC(=O)Nc2cc(C)ccc2OC)c1C	-0.1	+	0.637	-1.2	3.9
Clc1ccc2c(c1)C(C1=NCCN1)c1ccccc1CS2 (stereo not drawn)	-0.1	i	1.08	.	24.1*
O=C(c1ccccc1)N1CCN2C(=O)c3ccccc3C12c1ccc(Cl)cc1 (stereo not drawn)	-0.3	+	-0.64	1.4	2.2
COC(=O)c1cn(C(=O)c2ccc(C)cc2C)c2ccccc12	-0.1	i	-0.681	-2.0	15.4*
CCOC(=O)c1ccc(NC(=O)c2ccc(NS(C)(=O)=O)cc2)cc1	-0.2	i	-0.444	-0.4	3.0
CN1C=CC=C/C1=C1\SC(=S)N(N)C1=O	0.0	i	0.34	-1.2	4.3
O=C1C2CC=CCC2C(=O)N1c1ccc(NCCc2ccccc2)c([N+](=O)[O-])c1 (stereo not drawn)	-0.3	i	1.76	-0.9	2.0
COc1cc(OC)c(C2=NOC(C(=O)NCc3ccc4c(c3)OCO4)C2)cc1Cl (stereo not drawn)	0.1	i	0.51	.	23.1*
Cc1noc(C)c1CSc1nc2ccccc2n1C	-0.2	+	-0.59	-6.7	3.5
COc1ccc(C(=O)c2cc([N+](=O)[O-])ccc2N2CCN(C)CC2)cc1	-0.3	+	1.95	73.7*	13.7*
SMILES	Hsp70 activator	Autophagy HCS	Dynein cargo inh	bCat nuc transl	MT stabilizer
CCCCS/C(=C(/C#N)C(N)=O)c1cc2c([nH]1)CCCC2	0.2	i	-1.51	4.2	11.9*
Cc1cc(C)n(-c2nc3ccccc3c(=O)n2OCC(=O)N(C)C)n1	0.6	i	-0.281	2.8	1.9
O=[N+]([O-])c1ccc(Sc2cccc3cccnc23)c([N+](=O)[O-])c1	-0.2	+	1.48	1.0	2.1
NS(=O)(=O)c1cccc(-n2cnnn2)c1	.	.	-0.504	1.9	.
COc1ccc(N=CC2=C(O)CC(c3ccccc3)CC2=O)c(OC)c1 (stereo not drawn)	-0.3	i	-0.394	.	27.1*
CCC(=Nc1ccccc1O)C1=C(O)CC(c2ccccc2)CC1=O (stereo not drawn)	.	.	-0.723	1.9	.
O=S(=O)(c1ccc(Cl)cc1)N1c2ccccc2Oc2nc3ccccc3nc21	-0.1	i	-0.34	5.1	24.5*
O=C(CSc1ccc2ccccc2c1)Nc1nc2ccccc2[nH]1	-0.6	i	0.099	-3.2	4.0
CCCN1CC=C2C(C#N)=C(N)C(C#N)(C#N)C(c3cccc(OC)c3OC)C2C1 (stereo not drawn)	-0.4	?	-1.78	1.5	2.7
COc1ccc(CCn2c(C3CCCCC3)nc3c(c(=O)c4ccccc4n3C)c2=O)cc1	.	.	0.383	50.7*	.
O=C(Nc1nnc(-c2ccncc2)o1)c1ccc(Br)s1	-0.1	i	1.42	0.4	2.3
Cc1ccc(OCCCCN2CCCC(C)C2)c([N+](=O)[O-])c1 (stereo not drawn)	0.1	i	1.18	-0.7	1.3
O=C(NCc1ccc2c(c1)OCO2)C1CC(c2ccc(Cl)cc2)=NO1 (stereo not drawn)	0.1	i	-0.137	2.5	2.6
O=C(c1ccccc1-c1ccccc1)N1CCCCC1	0.2	i	0.583	-2.5	4.9
CCN1CCN(c2ncc3c(n2)CC(c2cc(OC)c(OC)c(OC)c2)CC3=O)CC1 (stereo not drawn)	-0.2	i	0.243	140.9*	32.5*
CCCOc1ccc(OCCN2CCCC(C)C2)cc1 (stereo not drawn)	0.0	i	-0.515	1.3	3.8
COC(=O)c1ccccc1NC(=O)COC(=O)C1CCCCC1	.	.	-0.112	1.8	.
COc1ccc(OC)c(Nc2nc(-c3cccc([N+](=O)[O-])c3)nc3ccccc23)c1	-0.1	+	-0.914	-1.1	1.4
O=C(O)c1ccccc1C(=O)NC1CCCCNC1=O (stereo not drawn)	.	.	-0.152	0.3	.
N#C[C@H]1[C@H](c2ccccc2)[C@](C#N)(C(=O)c2ccccc2)[C@@H]2C=Cc3ccccc3N21	0.3	i	-1.84	77.7*	25.4*
Cc1cc(C(=O)NNS(=O)(=O)c2cccc(Cl)c2)nn1C(C)(C)C	.	.	-0.286	0.7	.
O=C(CNC1CCN(Cc2ccccc2)CC1)Nc1ccc(S(=O)(=O)N2CCCCC2)cc1	.	.	0.231	-0.5	.
CCOC(=O)c1ccc(NC(=O)CSC(=S)N2CCOCC2)cc1	-0.1	+	-0.0847	0.2	2.5
Cc1ccc(-c2nc(C=Nc3ccc(O)cc3)c(O)o2)cc1	0.1	i	-0.589	1.3	8.0
Cc1cc(N2C(=O)C=CC2=O)c([N+](=O)[O-])cc1C	-0.3	i	-6.27*	.	1.9
COc1ccc2c(c1)C(=O)N(c1ccccc1C)C(=O)C2(C)C	0.2	i	0.21	0.1	19.0*
CCOC(=O)c1sc(NC(=O)CSC(=S)N2CCN(C)CC2)nc1C	.	.	1.25	-0.3	.
CCC(C)c1ccccc1NC(=O)COC(=O)c1ccc2[nH]c3c(c2c1)CCCC3 (stereo not drawn)	-0.3	i	1.18	0.4	12.6*
COc1ccc(Nc2nc(-c3sc(NC(C)=O)nc3C)cs2)cc1	-0.4	i	-0.0395	.	22.6*
